Source: ChEMBL document CHEMBL1123629, “Resolution, absolute configuration, and cholinergic enantioselectivity of (-)- and (+)-c-2-methyl-r-5-[(dimethylamino)methyl]-1,3-oxathiolane t-3-oxide methiodide and related sulfones” (1987)

Columns and labels:
[1] = Nicotinic activity on frog rectus abdominis; type: functional, Rectus abdominis muscle
[2] = Eudismic ratio was determined in frog rectus abdominis; type: functional, Rectus abdominis muscle
[3] = Eudismic ratio was determined in guinea pig ileum; type: functional
[4] = Equipotent molar ratio(EPMR) between the ED50 of compound and ED50 of carbachol calculated on frog rectus abdominis; type: functional, Rectus abdominis muscle
In short: (§1)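 ED50 for test agonist and for carbachol (reference) were obtained by regressing the angular transform of fractional contractile effect against log agonist concentration. Potency is expressed as the equipotent molar ratio, ED50 test/ED50 carbachol. Values below 1 indicate greater potency than carbachol.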

[5] = Equipotent molar ratio(EPMR) between the ED50 of compound and ED50 of carbachol calculated on guinea pig ileum; type: functional; in short: as §1
[6] = Muscarinic selectivity is reported as the ED50 ratio (ED50 Nicotinic / ED50 Muscarinic); type: functional
In short: (§2)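 Selectivity is computed from nicotinic (frog rectus abdominis) and muscarinic (guinea pig ileum) data as ED50(N)/ED50(M) and as EPMR(N)/EPMR(M). Each ED50 comes from regressing the angular transform of fractional effect on log agonist concentration, with carbachol as the reference.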

[7] = Muscarinic selectivity is reported as the EPMR ratio (EPMR Nicotinic/ EPMR Muscarinic); type: functional; in short: as §2
Cavia porcellus = organism: Cavia porcellus; experiment: Muscarinic activity on guinea pig ileum; type: functional

SMILES | ED50 [1] | Eudismic ratio [2] | Eudismic ratio [3] | EPMR [4] | EPMR [5] | Selectivity [6] | Selectivity [7] | ED50 (Cavia porcellus) [nM]
C[C@H]1O[C@@H](C[N+](C)(C)C)CS1(=O)=O.[I-] | 0.033 nM | 12 | 1 | 6.5 | 170 | 2.1 | 0.04 | –
C[C@H]1O[C@H](C[N+](C)(C)C)C[S+]1[O-].[I-] (mixture of isomers) | 2100 nM | – | – | 41 | 209 | – | – | 19.6
C[C@@H]1O[C@H](C[N+](C)(C)C)CS1(=O)=O (racemic) | – | – | – | – | – | 3 | 0.05 | –
C[C@H]1O[C@@H](C[N+](C)(C)C)C[S+]1[O-].[I-] (mixture of isomers) | 2300 nM | – | – | 45 | 1.3 | – | – | 12.2
C[C@@H]1O[C@H](C[N+](C)(C)C)CS1(=O)=O.[I-] | – | – | – | 76 | 168 | – | – | 0.000158
C[N+](C)(C)CCOC(N)=O.[Cl-] [CARBACHOL] | 5100 nM | – | – | 1 | 1 | – | – | 94
C[C@@H]1O[C@H](C[N+](C)(C)C)C[C@H]1O (racemic) [MUSCARINE] | > 500 | – | – | >95 | 0.8 | – | – | 79.4
C[C@@H]1O[C@H](C[N+](C)(C)C)CS1(=O)=O.[I-] (racemic) | – | – | – | 15 | 281 | – | – | 0.000264
C[C@@H]1O[C@H](C[N+](C)(C)C)CS1(=O)=O | – | – | – | – | – | 24 | 0.5 | –
